Results taken from PMC5226292 (Pharmacology Research & Perspectives, 2016).
“Also recorded” adds a separate entry of the source.

Assays:
STZ-treated DIO mice = assay: Glycemic control in STZ-treated DIO mice; assay type: in vivo, mouse; conditions: for glucose AUC during OGTTs on days 7 and 14: oral once daily, LY2881835 30 mg/kg, sitagliptin 3 mg/kg
Method in brief: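 Male DIO mice aged 5–6 months got IP streptozotocin 50 mg/kg twice in one week. Two weeks later, mice with 9 am glucose of 180–300 mg/dL were randomized by body weight and glucose. Dosing was oral, once daily for 16 days: test compound 30 mg/kg given 30 min and sitagliptin 3 mg/kg 60 min before OGTTs on days 1, 7 and 14. Glucose was sampled at 0–120 min and glucose AUC calculated; 7 per group, with age-matched non-STZ mice included.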

individuals with T2D = conditions: oral, 12 weeks, ref Araki et al. 2012, Burant et al. 2012; cited from earlier work
Zucker fa/fa rats = assay: Glycemic control in fatty Zucker fa/fa rats; assay type: in vivo, rat; conditions: oral once daily, LY2881835 1 mg/kg, rosiglitazone 3 mg/kg
Method in brief: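 Male Zucker fa/fa rats aged 2–3 months were acclimated for 2 weeks and randomized by body weight and glucose (n = 6/group). Test compound 1 mg/kg, rosiglitazone 3 mg/kg or vehicle was given orally once daily for 21 days. OGTTs on days 1 and 21 sampled blood at 0, 10, 20, 40 and 60 min, averaging two readings. Age-matched lean rats were included.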

[1] = system: primary islets from GPR40 KO mice; assay: Insulin secretion from isolated GPR40 KO mouse islets; assay type: cell-based; conditions: 11.2 mmol/L glucose, 90 min
Method in brief: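 Islets from 2–3-month-old male GPR40 KO mice were purified on a Histopaque-1100 gradient and cultured overnight in RPMI-1640 with 10% FBS and antibiotics. They were preincubated 30 min in EBSS with 0.1% BSA and 2.8 mmol/L glucose. Islets were then incubated 90 min with 2.8 or 11.2 mmol/L glucose plus rising test compound levels (6 batches of 4 islets per condition). Linoleic acid and GLP-1(7-36) amide served as controls. Insulin was measured by ECL, expressed as fold over vehicle, and compared by ANOVA with Dunnett's test.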

hGPR40 = hGPR40 (Homo sapiens, UniProt O14842); assay: Calcium flux assay; assay type: cell-based
[2] = system: nuclear hormone receptors, other G-protein-coupled receptors (GPCRs) and enzyme targets; assay: Broad range of assays: nuclear hormone receptors, other GPCRs and enzyme targets; conditions: data not shown
[3] = system: primary islets from WT mice; assay: Insulin secretion from isolated WT mouse islets; assay type: cell-based; conditions: 11.2 mmol/L glucose, 90 min
Method in brief: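 Islets came from 2-3-month-old male wild-type C57BL/6 mice and were purified on a Histopaque-1100 gradient. They were exposed to test compound, or linoleic acid as reference ligand, in 11.2 mmol/L glucose. Insulin secretion is expressed as fold over vehicle, analysed by ANOVA with Dunnett's comparison.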

[4] = Compound exposure in lean mice; assay type: in vivo, mouse; conditions: single oral dose 10 mg/kg, over 8 h
Method in brief: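 Male ICR mice; single oral dose in 0.5% methylcellulose/0.25% Tween-80. EDTA-plasma collected by retro-orbital bleed at 0.5, 1, 2, 4 and 8 h post-dose. Total circulating test compound measured by LC-MS.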

normal ICR mice = assay: IPGTT in lean ICR mice; assay type: in vivo, mouse
Method in brief: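 Male ICR mice aged 9-10 weeks were fasted overnight (about 1600 to 0800) and randomized by fasting glucose and body weight. Test compound or vehicle (0.5% methylcellulose/0.25% Tween-80) was given orally 60 min before IP glucose. Serum was sampled at 0, 3, 6 and 15 min and assayed with a Mesoscale rat/mouse insulin kit.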

WT mice = assay: OGTT in WT mice; assay type: in vivo, mouse; conditions: oral 30 mg/kg, 60 min before OGTT, versus vehicle
Method in brief: (§1)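 Chow-fed male mice aged 2–3 months (WT, GPR40 KO or GPR120 KO) were fasted overnight from about 1600 and randomized at about 0800 by fasting glucose and body weight. Oral test compound 30 mg/kg or vehicle (0.5% methylcellulose, 0.25% Tween-80) was given 60 min before oral glucose 2 g/kg. Tail-blood glucose was read by glucometer at 0, 15, 30, 60 and 120 min, averaging two readings, and analysed by repeated-measures ANOVA.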

GPR40 KO mice = assay: OGTT in GPR40 KO mice; assay type: in vivo, mouse; conditions: oral 30 mg/kg, 60 min before OGTT, versus vehicle
Method in brief: as §1

[5] = system: diet-induced obese (DIO) mice; assay: Glycemic control in DIO mice; assay type: in vivo, mouse; conditions: oral 10 mg/kg once daily
Method in brief: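 Male DIO mice aged 5–6 months were acclimated for 2 weeks and randomized by body weight and fasting blood glucose. They received oral test compound at 10 mg/kg or vehicle (0.5% methylcellulose, 0.25% Tween-80) once daily for 15 days, dosed 60 min before oral glucose. OGTTs on days 1 and 15 sampled tail blood at 0, 15, 30, 60 and 120 min by glucometer, averaging two readings.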

Chain of hGPR40 (O14842 whole entry): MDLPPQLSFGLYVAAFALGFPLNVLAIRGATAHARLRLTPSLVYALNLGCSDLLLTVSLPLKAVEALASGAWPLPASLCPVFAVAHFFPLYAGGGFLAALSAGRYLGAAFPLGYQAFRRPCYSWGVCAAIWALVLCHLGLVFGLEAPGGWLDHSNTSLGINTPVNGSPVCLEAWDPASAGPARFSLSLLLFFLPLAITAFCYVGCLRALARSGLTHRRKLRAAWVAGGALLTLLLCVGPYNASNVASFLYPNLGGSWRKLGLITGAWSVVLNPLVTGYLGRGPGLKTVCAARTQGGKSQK

N[C@@H](CC(=O)N1CCn2c(nnc2C(F)(F)F)C1)Cc1cc(F)c(F)cc1F [sitagliptin, reference compound]
glucose AUC during OGTTs on days 7 and 14 (STZ-treated DIO mice): Results are similar

Cc1cc(OCCCS(C)(=O)=O)cc(C)c1-c1cccc(COc2ccc3c(c2)OC[C@H]3CC(=O)O)c1 [TAK‐875]
HbA1c reduction (individuals with T2D): superior to historical data with DPPIV inhibitors and comparable with that of sulfonylureas

CN(CCOc1ccc(CC2SC(=O)NC2=O)cc1)c1ccccn1 (stereo not shown) [rosiglitazone, Rosiglitazone]
blood glucose during OGTT on day 1 (Zucker fa/fa rats): no glucose lowering

CCCCC/C=C\C/C=C\CCCCCCCC(=O)O [linoleic acid, reference compound]
insulin secretion in GPR40 KO primary islets [1]: a reduction in insulin secretion was seen | insulin secretion in GPR40 KO primary islets ([1]; listed as LA): No insulin secretion

CC#C[C@@H](CC(=O)O)c1ccc(OCc2ccc(CN3CCC4(C=Cc5ccccc54)CC3)cc2)cc1 [LY2881835, (3S)‐3‐(4‐{[4‐(1′H‐spiro[indene‐1,4′‐piperidin]‐1′‐ylmethyl)benzyl]oxy}phenyl)hex‐4‐ynoic acid]
EC50 (hGPR40): 164 ± 94 nM | signals in assay systems not expressing GPR40 [2]: No positive signals were detected | insulin secretion in WT primary islets [3]: statistically significant increase in insulin secretion | insulin secretion in GPR40 KO primary islets [1]: Enhanced insulin secretion was absent; also recorded: No insulin secretion | plasma concentration time course [4]: peaked and remained elevated at 15, 30, and 60 min followed by a slight decrease in levels throughout the 8 h study | insulin AUC during IPGTT (normal ICR mice; oral 10 mg/kg dose group, versus vehicle): statistically significant enhancement in insulin AUC | insulin secretion during IPGTT (normal ICR mice; oral 0.3, 1, 3 and 10 mg/kg, 60 min before IP glucose 2 g/kg): clear dose‐dependent enhancement in insulin secretion | glucose levels during OGTT (WT mice): significant glucose lowering | glucose levels during OGTT (GPR40 KO mice): had no effect on glucose levels | hypoglycemia [5]: no evidence of hypoglycemia was observed | fasting glucose levels at time 0 of the OGTTs ([5]; 60 min after administration): significantly reduced | glucose levels during OGTTs ([5]; OGTTs on days 1 and 15): Significant reductions in glucose levels | blood glucose during OGTT after a single treatment (STZ-treated DIO mice; oral 30 mg/kg, day 1): lowered blood glucose | glucose AUC during OGTTs on days 7 and 14 (STZ-treated DIO mice): Results are similar
